Test results as given in publication PMC7339641 (Molecular imaging and biology, 2018).

Assays:
MDA-MB-453 cells = experiment: Fluorescent microscopy of peptide binding, MDA-MB-453; type: cell-based, human; conditions: fixed cells, peptide 250 nM, 1 h room temperature, neutravidin-AlexaFluor488
How it was run: (§1)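 Cells fixed in 10 % formalin and dried onto slides overnight. Rehydrated in TBS, then blocked with 2 % BSA in TBS for 1 h. Biotinylated test peptide at 250 nM in 0.1 % TBST for 1 h at room temperature, then 3× washes with 0.1 % TBST. Neutravidin-AlexaFluor488 for 1 h at room temperature. Mounted in DAPI-containing medium and imaged on an inverted microscope.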

HCC-1954 cells = experiment: Fluorescent microscopy of peptide binding, HCC-1954; type: cell-based; conditions: fixed cells, peptide 250 nM, 1 h room temperature, neutravidin-AlexaFluor488
How it was run: as §1

HER3 = conditions: human, in vivo; cited from earlier work

Compound	binding by fluorescent microscopy, MDA-MB-453 (MDA-MB-453 cells)	binding by fluorescent microscopy, HCC-1954 (HCC-1954 cells)	specific accumulation measured by tumor-to-blood ratio (HER3)
CC(C)C[C@@H]1NC(=O)[C@@H](NC(=O)CNC(=O)CNC(=O)CNC(=O)CCCC[C@@H]2SC[C@@H]3NC(=O)N[C@@H]32)CSSC[C@@H](C(=O)O)NC(=O)[C@H](CO)NC(=O)[C@H](CCCNC(=N)N)NC(=O)[C@H](Cc2ccccc2)NC(=O)[C@H](CCCCN)NC(=O)[C@H]([C@@H](C)O)NC(=O)[C@@H]2CCCN2C1=O [biotinylated-HER3P1]	high binding	almost no visualization	–
^64Cu-labeled DOTA-conjugated patritumab: 64Cu-labeled DOTA conjugate of the anti-HER3 antibody patritumab	–	–	approximately 1
